Assay results from paper PMC12282411 (Virologica Sinica, 2025).
Changes are numbered by the printed parent chain. Counter-ions that a name gives are not always drawn.

What was measured:
DENV 2 [1] = assay: microbe, parasite or virus in culture; assay type: cell-based; details: for EC50: Dengue virus, BHK-21, 48 h, read-out: EC50 (BHK-21 μM); for SI (CC50/EC50): selective index, BHK-21 CC50 / BHK-21 EC50
DENV 2 [2] = assay: Antiviral assay on Huh 7 cells; assay type: cell-based; details: Dengue virus, Huh-7, 48 h, read-out: EC50 (Huh 7 μM)
Outline: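 Huh 7 cells were seeded at 4×10^4/well and grown overnight at 37 °C, 5% CO₂. Test compound was serially diluted threefold from 50 µM in DMEM with 2% FBS and added to cells for 1 h. DENV 2 was added at MOI 1 for 1 h, then the inoculum was removed, cells washed with PBS, and compound re-added. After two days, supernatant viral RNA was quantified by one-step SYBR RT-qPCR against an NS5A standard curve.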

DENV 2 [3] = assay: DENV 2 challenge of AG129 mice; assay type: in vivo; details: for viral copy numbers in the spleen and liver: i.g., two days post infection, Fig. 2F
NS2B-NS3pro = target: T1, NS2B-NS3pro (Dengue virus type 2, UniProt P29990, M1488V); assay type: binding, DENV 2; details: SPR
T1 sequence (P29990 with tags, fused parts or gaps T1441G/I1442G/L1443G/I1444G/R1445S/T1446G/DEL1448-1473/Q1474G/R1475G/M1488V): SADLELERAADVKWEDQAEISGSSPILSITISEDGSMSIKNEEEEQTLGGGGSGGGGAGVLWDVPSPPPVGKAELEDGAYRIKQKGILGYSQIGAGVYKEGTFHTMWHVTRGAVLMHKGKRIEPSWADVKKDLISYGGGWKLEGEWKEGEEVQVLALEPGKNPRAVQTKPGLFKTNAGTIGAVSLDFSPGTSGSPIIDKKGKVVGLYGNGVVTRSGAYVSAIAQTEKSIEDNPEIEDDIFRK

DENV 2 [4] = assay: Time-of-addition assay; assay type: cell-based; details: BHK-21 cells
Outline: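 The assay used BHK-21 cells seeded overnight. In the treatment-mode arms, cells were infected at MOI 0.1 for 0–1 h, with compound applied as virus pretreatment for 1 h, cell pretreatment (–1–0 h), post-infection (1–46 h) or full-time (–1–46 h). In the addition-time arms, infection was at MOI 1 for 1 h, with compound added at 0–36 h. Readout at 48 h was supernatant RT-qPCR and IFA, with DMSO and ribavirin as controls.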

Pharmacokinetics in rats = assay type: in vivo, Sprague-Dawley rats; details: SD rats, i.v. as a reference
Outline: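 Male Sprague-Dawley rats (180–220 g), three per group, were fasted overnight. Test compound was dosed i.g. at 20 mg/kg as a suspension in 0.4% sodium carboxymethylcellulose, or i.p. dissolved by sonication in 10% DMSO/40% PEG 300/5% Tween 80/45% saline. Jugular plasma was sampled repeatedly up to 36 h. Samples were mixed with diclofenac sodium, precipitated with acetonitrile, and analysed by LC-MS/MS. Parameters were derived by non-compartmental analysis.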

ZIKV NS2B-NS3pro = target: T2, ZIKV NS2B-NS3pro (Zika virus, UniProt Q32ZE1); assay: FRET assay on ZIKV NS2B-NS3pro; assay type: biochemical
T2 sequence (Q32ZE1 with tags, fused parts or gaps DEL1464-1489/Y1490G/V1491G/Y1492G/V1493G/K1494S/T1495G/K1497G/R1498G): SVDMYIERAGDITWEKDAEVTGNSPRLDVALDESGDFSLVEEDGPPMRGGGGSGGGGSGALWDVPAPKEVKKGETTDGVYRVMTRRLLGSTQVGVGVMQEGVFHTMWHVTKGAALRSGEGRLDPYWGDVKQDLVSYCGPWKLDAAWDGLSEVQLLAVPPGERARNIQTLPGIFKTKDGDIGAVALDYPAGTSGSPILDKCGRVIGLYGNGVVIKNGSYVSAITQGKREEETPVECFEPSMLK

DENV 2 NS2B-NS3pro = target: T3, DENV 2 NS2B-NS3pro (Dengue virus type 2, UniProt P29990); assay: Enzyme kinetic analysis; assay type: biochemical
T3 sequence (P29990 with tags, fused parts or gaps T1441G/I1442G/L1443G/I1444G/R1445S/T1446G/DEL1448-1473/Q1474G/R1475G): T1 sequence (P29990 with tags, fused parts or gaps T1441G/I1442G/L1443G/I1444G/R1445S/T1446G/DEL1448-1473/Q1474G/R1475G/M1488V) with V70M

Water solubility = assay type: physicochemical

SMILES | EC50 (DENV 2 [1]) [µM] | EC50 (DENV 2 [2]) [µM] | viral copy numbers in the spleen and liver (DENV 2 [3]) | SI (CC50/EC50) (DENV 2 [1]) | also measured
COC(=O)N[C@H](C(=O)N1CCC[C@H]1c1nc(-c2ccc3c(c2)O[C@@H](c2ccccc2)n2c-3cc3cc(-c4c[nH]c([C@@H]5CCCN5C(=O)[C@@H](NC(=O)OC)C(C)C)n4)ccc32)c[nH]1)C(C)C [MK-8742] | 0.0459 | 0.161 | no effect |  | 
C#CCC(Cc1cnc2nc(N)nc(N)c2n1)c1ccc(C(=O)N[C@@H](CCC(=O)O)C(=O)O)cc1 (stereo partly drawn) [Pralatrexate] | < 0.0076 | < 0.07 |  | >13684.21 | SI (CC50/EC50) (DENV 2 [1]; listed as pralatrexate): greater than 100; binding affinity on NS2B-NS3pro (NS2B-NS3pro): almost no binding affinity
COC(=O)N[C@H](C(=O)N1CC2(CC2)C[C@H]1c1nc(-c2ccc3c(c2)C(F)(F)c2cc(-c4ccc5[nH]c([C@@H]6[C@H]7CC[C@H](C7)N6C(=O)[C@@H](NC(=O)OC)C(C)C)nc5c4)ccc2-3)c[nH]1)C(C)C [GS-5885] | 3.31 | 0.529 | no effect |  | 
NC(=NCc1ccccc1)NC(=O)c1nc(Cl)c(N)nc1N [Benzamil hydrochloride] | 0.368 | 2.62 |  | 120.85 | SI (CC50/EC50) (DENV 2 [1]; listed as benzamil hydrochloride): greater than 100; binding affinity on NS2B-NS3pro (NS2B-NS3pro): almost no binding affinity
NC(=O)c1ncn([C@@H]2O[C@H](CO)[C@@H](O)[C@H]2O)n1 [Ribavirin] |  |  |  |  | time of addition following DENV 2 infection with effective inhibition (DENV 2 [4]; MOI = 1, RT-qPCR at 48 h): ≤ 12 h
CCOC(=O)c1ccc(C#Cc2ccc3c(c2)C(C)(C)CCS3)nc1 [AGN190168] | 10.9 | 0.107 |  | 24.15 | 
Cc1cc(-c2ccc(/N=N/c3ccc4c(S(=O)(=O)O)cc(S(=O)(=O)O)c(N)c4c3O)c(C)c2)ccc1/N=N/c1ccc2c(S(=O)(=O)O)cc(S(=O)(=O)O)c(N)c2c1O [Evans Blue] | 4.85 | 0.337 |  | 49.98 | 
CC1=NN(c2ccc(C)c(C)c2)C(=O)/C1=N\Nc1cccc(-c2cccc(C(=O)O)c2)c1O [Eltrombopag] | 0.316 | 1.46 | significantly reduced |  | viral copy numbers in the liver, spleen, and kidney (DENV 2 [3]; 10 or 20 mg/kg, i.g. or i.p., two days post challenge, Fig. 3C): reduced the viral copy numbers in the liver, spleen, and kidney in a dose-dependent manner; decrease of viral loads in spleen (DENV 2 [3]; DENV 2 at 10^7 TCID50): more than 1 log; expression of TNF-α and IL-6 in the blood (DENV 2 [3]; RT-qPCR, Fig. 3D): inhibited the expression of TNF-α and IL-6; inhibitory effect on viral copies by delivery route (DENV 2 [3]; i.p. compared with i.g., Fig. 3C): stronger inhibitory effect when delivered via i.p.; pharmacokinetics i.p. compared with i.g. (Pharmacokinetics in rats): better absorption, distribution, and clearance; inhibition on addition at 36 h or later (DENV 2 [4]; MOI = 1, RT-qPCR at 48 h): reduced inhibition; time of addition following DENV 2 infection with effective inhibition (DENV 2 [4]; MOI = 1, RT-qPCR at 48 h): ≤ 24 h; inhibition when added at the post-infection stage versus full-time treatment (DENV 2 [4]; RT-qPCR at 48 h): comparable inhibition; effect on the viruses and cells themselves (pretreatment modes) (DENV 2 [4]; pretreatment of virus or of cell): negligible effect; IC50 (ZIKV NS2B-NS3pro): 29.8 µM; reversibility of binding to DENV2 NS2B-NS3pro (DENV 2 NS2B-NS3pro; varying NS2B-NS3pro, fixed substrate 20 μM, eltrombopag 0, 10 and 20 μM): reversibly binds; mode of inhibition with respect to substrate (DENV 2 NS2B-NS3pro; varying substrate, NS2B-NS3pro 300 nM, Vmax changes, Km unchanged): substrate-non-competitive manner; water solubility (Water solubility): poorly water-soluble
